Results taken from ChEMBL document CHEMBL1629526, “4-[1-(Substituted aryl/alkyl carbonyl)-benzoimidazol-2-yl]-benzenesulfonic acids: synthesis, antimicrobial activity, QSAR studies, and antiviral evaluation” (Eur J Med Chem, 2010).
Values after ≈ are worked out from the molar mass of the structure shown.

Key:
Staphylococcus aureus = test: Antimicrobial activity against Staphylococcus aureus after 24 hrs by tube dilution method; assay type: functional
Bacillus subtilis = test: Antimicrobial activity against Bacillus subtilis after 24 hrs by tube dilution method; assay type: functional
Method in brief: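 Serial dilutions in double-strength nutrient broth (I.P.) with ciprofloxacin as reference, tube dilution, incubated 37 °C for 24 h. MIC is the lowest concentration that inhibited growth.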

Escherichia coli = test: Antimicrobial activity against Escherichia coli after 24 hrs by tube dilution method; assay type: functional
Candida albicans = test: Antimicrobial activity against Candida albicans after 48 hrs by tube dilution method; assay type: functional
Aspergillus niger = test: Antimicrobial activity against Aspergillus niger after 7 days by tube dilution method; assay type: functional; settings: 168 h
[1] = Cytotoxicity against cat CRFK cells assessed as cell viability by MTS assay; assay type: cell-based, Felis catus; settings: crfk
Method in brief: (§1)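 Uninfected cultures were run in parallel with the antiviral assays. Viability was read by colorimetric formazan MTS assay.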

Felid alphaherpesvirus 1 = test: Antiviral activity against Feline herpesvirus 1 infected in cat CRFK cells assessed as inhibition of virus induced cytopathicity after 2 to 4 days by MTS assay; assay type: functional, organism-based; settings: Felid alphaherpesvirus 1, CRFK
Feline coronavirus = test: Antiviral activity against Feline coronavirus infected in cat CRFK cells assessed as inhibition of virus induced cytopathicity after 2 to 4 days by MTS assay; assay type: functional, organism-based; settings: Alphacoronavirus 1, CRFK
[2] = Cytotoxicity against human HEL cells assessed as altered cell morphology; assay type: cell-based
Method in brief: (§2)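 Uninfected cell cultures run alongside the antiviral assays, exposed to serial compound dilutions and incubated at 37 °C for 2–4 days. Toxicity was scored microscopically and reported as the minimum cytotoxic concentration (MCC), the lowest concentration causing a detectable change in normal cell morphology.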

Human alphaherpesvirus 1 [3] = test: Antiviral activity against Herpes simplex virus 1 KOS infected in HEL cells assessed as inhibition of virus induced cytopathicity after 2 to 4 days by MTS assay; assay type: functional, organism-based; settings: Human alphaherpesvirus 1, KOS
Human alphaherpesvirus 2 = test: Antiviral activity against Herpes simplex virus 2 G infected in HEL cells assessed as inhibition of virus induced cytopathicity after 2 to 4 days by MTS assay; assay type: functional, organism-based; settings: Human alphaherpesvirus 2, strain G
Vaccinia virus = test: Antiviral activity against Vaccinia virus infected in HEL cells assessed as inhibition of virus induced cytopathicity after 2 to 4 days by MTS assay; assay type: functional, organism-based; settings: Orthopoxvirus vaccinia
[4] = tested on: Vesicular stomatitis virus; test: Antiviral activity against Vesicular stomatitis virus infected in HEL cells assessed as inhibition of virus induced cytopathicity after 2 to 4 days by MTS assay; assay type: functional, organism-based
Human alphaherpesvirus 1 [5] = test: Antiviral activity against thymidine kinase deficient acyclovir-resistant Herpes simplex virus 1 KOS infected in HEL cells assessed as inhibition of virus induced cytopathicity after 2 to 4 days by MTS assay; assay type: functional, organism-based; settings: Human alphaherpesvirus 1, KOS
HeLa = test: Cytotoxicity against human HeLa cells assessed as cell viability by MTS assay; assay type: cell-based; settings: hela; method in brief: as §1
[6] = Cytotoxicity against human HeLa cells assessed as altered cell morphology; assay type: cell-based; method in brief: as §2
[7] = tested on: Vesicular stomatitis virus; test: Antiviral activity against Vesicular stomatitis virus infected in human HeLa cells assessed as inhibition of virus induced cytopathicity by visual scoring of CPE; assay type: functional, organism-based
[8] = tested on: Vesicular stomatitis virus; test: Antiviral activity against Vesicular stomatitis virus infected in human HeLa cells assessed as inhibition of virus induced cytopathicity after 2 to 4 days by MTS assay; assay type: functional, organism-based
Coxsackievirus B4 [9] = test: Antiviral activity against coxsackievirus B4 infected in human HeLa cells assessed as inhibition of virus induced cytopathicity by visual scoring of CPE; assay type: functional, organism-based; settings: Enterovirus B
Coxsackievirus B4 [10] = test: Antiviral activity against coxsackievirus B4 infected in human HeLa cells assessed as inhibition of virus induced cytopathicity after 2 to 4 days by MTS assay; assay type: functional, organism-based; settings: Enterovirus B
[11] = tested on: Respiratory syncytial virus; test: Antiviral activity against Respiratory syncytial virus infected in human HeLa cells assessed as inhibition of virus induced cytopathicity by visual scoring of CPE; assay type: functional, organism-based
[12] = tested on: Respiratory syncytial virus; test: Antiviral activity against Respiratory syncytial virus infected in human HeLa cells assessed as inhibition of virus induced cytopathicity after 2 to 4 days by MTS assay; assay type: functional, organism-based
MDCK = test: Cytotoxicity against MDCK cells assessed as cell viability by MTS assay; assay type: cell-based, Canis lupus familiaris; settings: dog, mdck; method in brief: as §1
[13] = Cytotoxicity against MDCK cells assessed as altered cell morphology; assay type: cell-based, Canis lupus familiaris; settings: dog; method in brief: as §2
Influenza A virus [14] = test: Antiviral activity against Influenza A H3N2 virus subtype infected in MDCK cells assessed as inhibition of virus induced cytopathicity by visual scoring of CPE; assay type: functional, organism-based
Influenza A virus [15] = test: Antiviral activity against Influenza A H3N2 virus subtype infected in MDCK cells assessed as inhibition of virus induced cytopathicity after 2 to 4 days by MTS assay; assay type: functional, organism-based
Influenza B virus [16] = test: Antiviral activity against Influenza B virus infected in MDCK cells assessed as inhibition of virus induced cytopathicity by visual scoring of CPE; assay type: functional, organism-based
Influenza B virus [17] = test: Antiviral activity against Influenza B virus infected in MDCK cells assessed as inhibition of virus induced cytopathicity after 2 to 4 days by MTS assay; assay type: functional, organism-based
[18] = Cytotoxicity against african green monkey Vero cells assessed as altered cell morphology; assay type: cell-based; settings: chlorocebus sabaeus; method in brief: as §2
Human respirovirus 3 = test: Antiviral activity against parainfluenza-3 virus infected in african green monkey Vero cells assessed as inhibition of virus induced cytopathicity after 2 to 4 days by MTS assay; assay type: functional, organism-based; settings: Human respirovirus 3, Vero
[19] = tested on: Mammalian orthoreovirus 1; test: Antiviral activity against Reovirus 1 virus infected in african green monkey Vero cells assessed as inhibition of virus induced cytopathicity after 2 to 4 days by MTS assay; assay type: functional, organism-based; settings: Mammalian orthoreovirus 1, Vero
Sindbis virus = test: Antiviral activity against Sindbis virus infected in african green monkey Vero cells assessed as inhibition of virus induced cytopathicity after 2 to 4 days by MTS assay; assay type: functional, organism-based
Coxsackievirus B4 [20] = test: Antiviral activity against Coxsackie virus B4 infected in african green monkey Vero cells assessed as inhibition of virus induced cytopathicity after 2 to 4 days by MTS assay; assay type: functional, organism-based; settings: Enterovirus B
Punta Toro virus = test: Antiviral activity against Punta Toro virus infected in african green monkey Vero cells assessed as inhibition of virus induced cytopathicity after 2 to 4 days by MTS assay; assay type: functional, organism-based

Row | Compound | MBC (Staphylococcus aureus) [µg/mL] | MBC (Bacillus subtilis) [µg/mL] | MBC (Escherichia coli) [µg/mL] | MFC (Candida albicans) [µg/mL] | MFC (Aspergillus niger) [µg/mL] | CC50 [1] [µg/mL] | EC50 (Felid alphaherpesvirus 1) [µg/mL] | EC50 (Feline coronavirus) [µg/mL] | MCC [2] [µg/mL] | EC50 (Human alphaherpesvirus 1 [3]) [µg/mL] | EC50 (Human alphaherpesvirus 2) [µg/mL] | EC50 (Vaccinia virus) [µg/mL] | EC50 [4] [µg/mL] | EC50 (Human alphaherpesvirus 1 [5]) [µg/mL] | CC50 (HeLa) [µg/mL] | MCC [6] [µg/mL] | EC50 [7] [µg/mL] | EC50 [8] [µg/mL] | EC50 (Coxsackievirus B4 [9]) [µg/mL] | EC50 (Coxsackievirus B4 [10]) [µg/mL] | also measured
1 | Cc1ccc(C(=O)n2c(-c3ccc(S(=O)(=O)O)cc3)nc3ccccc32)cc1 | 12.5 (≈ 31.9 µM) | 6.25 (≈ 15.9 µM) | 25 (≈ 63.7 µM) | 50 (≈ 127 µM) | > 50 | > 100 | > 100 | > 100 | > 100 | > 100 | > 100 | > 100 | > 100 | > 100 | > 100 | > 100 | > 100 | > 100 | > 100 | > 100 | EC50 [11]: > 100 µg/mL; EC50 [12]: > 100 µg/mL; CC50 (MDCK): > 100 µg/mL; MCC [13]: > 100 µg/mL; EC50 (Influenza A virus [14]): > 100 µg/mL; EC50 (Influenza A virus [15]): > 100 µg/mL; EC50 (Influenza B virus [16]): > 100 µg/mL; EC50 (Influenza B virus [17]): > 100 µg/mL; MCC [18]: > 100 µg/mL; EC50 (Human respirovirus 3): > 100 µg/mL; EC50 [19]: > 100 µg/mL; EC50 (Sindbis virus): > 100 µg/mL; EC50 (Coxsackievirus B4 [20]): > 100 µg/mL; EC50 (Punta Toro virus): > 100 µg/mL
2 | C/C=C/C(=O)n1c(-c2ccc(S(=O)(=O)O)cc2)nc2ccccc21 | 12.5 (≈ 36.5 µM) | 50 (≈ 146 µM) | 12.5 (≈ 36.5 µM) | > 50 | > 50 | > 100 | > 100 | > 100 | > 100 | > 100 | > 100 | > 100 | > 100 | > 100 | > 100 | > 100 | > 100 | > 100 | > 100 | > 100 | EC50 [11]: > 100 µg/mL; EC50 [12]: > 100 µg/mL; CC50 (MDCK): > 100 µg/mL; MCC [13]: > 100 µg/mL; EC50 (Influenza A virus [14]): > 100 µg/mL; EC50 (Influenza A virus [15]): > 100 µg/mL; EC50 (Influenza B virus [16]): > 100 µg/mL; EC50 (Influenza B virus [17]): > 100 µg/mL; MCC [18]: > 100 µg/mL; EC50 (Human respirovirus 3): > 100 µg/mL; EC50 [19]: > 100 µg/mL; EC50 (Sindbis virus): > 100 µg/mL; EC50 (Coxsackievirus B4 [20]): > 100 µg/mL; EC50 (Punta Toro virus): > 100 µg/mL
